The source made the active and inactive calls. The calls are words filed in the database; no cut-off is given here.
Key:
UO-31 = test: Cytotoxicity against human UO31 cells after 48 hrs by MTT assay; type: functional; details: UO-31, 48 h
A549 [1] = test: Cell cycle arrest at human A549 cells assessed as accumulation at sub G1 phase at 1 uM after 48 hrs by propidium iodide-staining-based FACS flow cytometric analysis (reference value: 1.02%); type: functional
MDA-MB-468 = test: Cytotoxicity against human MDA-MB-468 cells after 48 hrs by MTT assay; type: functional; details: MDA-MB-468, 48 h
Hs-578T = test: Cytotoxicity against human Hs578T cells after 48 hrs by MTT assay; type: functional
A549 [2] = test: Induction of apoptosis in human A549 cells assessed as activation of caspase-3 at 1 to 2 uM after 48 hrs by ELISA relative to control; type: functional, cell-based
In short: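 A549 lung cancer cells exposed to 1 and 2 µM compound for 48 h, with roscovitine as positive control. Pellets lysed for 15 min, and supernatant caspase-3 activity read by a commercial colorimetric kit relative to untreated control. Values are mean ± SD of two experiments run in triplicate.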

A549 [3] = test: Cytotoxicity against human A549 cells after 48 hrs by MTT assay; type: functional, cell-based; details: A549, 48 h
In short: (§1)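 MTT assay: […] were plated in DMEM with 10% FBS and incubated for 24 h at 37 °C under CO2. Compounds diluted in culture medium were added alongside a vehicle control for 48 h. MTT (10 µl of a 5 mg/ml stock) was added for a further 4 h. The supernatant was then removed, the formazan dissolved in DMSO, and absorbance read at 540 nm. IC50 was derived.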

A549 [4] = test: Induction of apoptosis in human A549 cells assessed as cytoplasmic condensation at 2 uM after 48 hrs by Hoechst staining assay; type: functional, cell-based
In short: (§2)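 A549 cells (10,000 per 18-mm coverslip) grown 24 h, then given 2 µM compound for 48 h, with 0.001% DMSO vehicle and roscovitine controls. Hoechst 33258 (0.5 mg/mL) in 4% paraformaldehyde was added for 30 min. Randomly chosen fields were imaged by fluorescence microscopy and apoptotic cells scored manually by cytoplasmic condensation, apoptotic bodies and nuclear fragmentation.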

UACC-62 = test: Cytotoxicity against human UACC62 cells after 48 hrs by MTT assay; type: functional; details: UACC-62, 48 h
HeLa = test: Cytotoxicity against human HeLa cells after 48 hrs by MTT assay; type: functional, cell-based; in short: as §1
HOP-62 = test: Cytotoxicity against human HOP62 cells after 48 hrs by MTT assay; type: functional; details: HOP-62, 48 h
A549 [5] = test: Induction of apoptosis in human A549 cells assessed as nuclear fragmentation at 2 uM after 48 hrs by Hoechst staining assay; type: functional, cell-based; in short: as §2
RXF 393 = test: Cytotoxicity against human RXF393 cells after 48 hrs by MTT assay; type: functional; details: RXF 393, 48 h
TK-10 = test: Cytotoxicity against human TK10 cells after 48 hrs by MTT assay; type: functional; details: TK-10, 48 h
[6] = Cytotoxicity against human EKVX cells after 48 hrs by MTT assay; type: functional
MOLT-4 = test: Cytotoxicity against human MOLT4 cells after 48 hrs by MTT assay; type: functional; details: MOLT-4, 48 h
A549 [7] = test: Cell cycle arrest at human A549 cells assessed as accumulation at G0/G1 phase at 2 uM after 48 hrs by propidium iodide-staining-based FACS flow cytometric analysis (reference value: 81.33%); type: functional
NCI-H322M = test: Cytotoxicity against human NCI-H322M cells after 48 hrs by MTT assay; type: functional
786-0 = test: Cytotoxicity against human 786-0 cells after 48 hrs by MTT assay; type: functional; details: 786-0, 48 h
U-251 = test: Cytotoxicity against human U251 cells after 48 hrs by MTT assay; type: functional; details: U-251, 48 h
HCT-116 = test: Cytotoxicity against human HCT116 cells after 48 hrs by MTT assay; type: functional; details: HCT-116, 48 h
RPMI-8226 = test: Cytotoxicity against human RPMI8226 cells after 48 hrs by MTT assay; type: functional; details: RPMI-8226, 48 h
DU-145 = test: Cytotoxicity against human DU145 cells after 48 hrs by MTT assay; type: functional, cell-based; details: DU-145, 48 h; in short: as §1
OVCAR-4 = test: Cytotoxicity against human OVCAR4 cells after 48 hrs by MTT assay; type: functional; details: OVCAR-4, 48 h
CAKI-1 = test: Cytotoxicity against human Caki1 cells after 48 hrs by MTT assay; type: functional; details: CAKI-1, 48 h
LOX IMVI = test: Cytotoxicity against human LOXIMVI cells after 48 hrs by MTT assay; type: functional
SK-MEL-5 = test: Cytotoxicity against human SK-MEL-5 cells after 48 hrs by MTT assay; type: functional; details: SK-MEL-5, 48 h
MDA-MB-435 = test: Cytotoxicity against human MDA-MB-435 cells after 48 hrs by MTT assay; type: functional; details: MDA-MB-435, 48 h
SK-MEL-28 = test: Cytotoxicity against human SK-MEL-28 cells after 48 hrs by MTT assay; type: functional; details: SK-MEL-28, 48 h
[8] = Cytotoxicity against human NCI-ADR-RES cells after 48 hrs by MTT assay; type: functional
KM12 = test: Cytotoxicity against human KM12 cells after 48 hrs by MTT assay; type: functional; details: KM12, 48 h

SMILES | Activity (A549 [1]) [%] | GI50 (MDA-MB-468) [µM] | GI50 (Hs-578T) [µM] | Activity (A549 [2]) | IC50 (A549 [3]) [nM] | Activity (A549 [4]) | GI50 (UACC-62) [µM] | IC50 (HeLa) [µM] | GI50 (HOP-62) [µM] | Activity (A549 [5]) | GI50 (RXF 393) [µM] | GI50 (TK-10) [µM] | GI50 [6] [µM] | Activity (A549 [7]) [%] | GI50 (NCI-H322M) [µM] | GI50 (786-0) [nM] | GI50 (U-251) [µM] | GI50 (HCT-116) [µM] | GI50 (DU-145) [µM] | IC50 (DU-145) [nM] | other results
O=C(Nc1nc2ccccc2s1)c1cc(-c2ccc(F)cc2)n2nc(-c3ccccc3)cc2n1 | 4.01 | 5.1 | 2.2 | Active | 1940 | Active | 3.7 | 2.63 | 2.2 | Active | 2.5 | 2.4 | 6.6 | 28.75 | 5.8 | 2100 | 2 | 2.7 | 4.9 | 2080 | GI50 (UO-31): 1900 nM; GI50 (A549 [3]): 2700 nM; GI50 (MOLT-4): 21 µM; GI50 (RPMI-8226): 5.5 µM; GI50 (OVCAR-4): 1800 nM
COc1cc(-c2cc(C(=O)Nc3nc4ccccc4s3)nc3cc(-c4ccccc4)nn23)cc(OC)c1OC | 11.77 | 13.9 | 4.7 | Active | 2010 | Active | 14.4 | 7.07 | 9.8 | Active | 6.2 | 11.9 | 42 | 32.18 | 67.5 | 2500 | 5.1 | 4.5 | 65 | 3160 | GI50 (CAKI-1): 53.7 µM; GI50 (LOX IMVI): 5.5 µM; GI50 (SK-MEL-5): 13.8 µM; GI50 (MDA-MB-435): 2600 nM; GI50 (SK-MEL-28): 3.3 µM; GI50 [8]: 19.6 µM; GI50 (KM12): 22 µM

From ChEMBL document CHEMBL2384939, “Synthesis of pyrazolo[1,5-a]pyrimidine linked aminobenzothiazole conjugates as potential anticancer agents” (Bioorg Med Chem Lett, 2013)
